Measured values taken from ChEMBL document CHEMBL5303300, “EUbOPEN Chemogenomics Library - Multiplex” (2023).
“And” between values parts separate entries of the source, which are not always exact repeats. Equal entries are not always repeated.

Test system: U2OS
Assay: Multiplex assay against U2OS
Assay type: toxicity, cell-based
Conditions: human, number of replicates 2
Outline: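 Hoechst33342, BioTracker Green Microtubule Cytoskeleton Dye, MitoTracker Red and Annexin V Alexa Fluor 680 were added to live cells at seeding, and imaging on a CQ1 microscope at 37°C and 5% CO2 followed compound addition. Gating by CellPathfinder machine learning separated cells into Hoechst high-intensity objects or normal cells, then normal cells into healthy, pyknosed or fragmented nuclei, then pyknosed cells into mitotic or apoptotic. Per cents of healthy-nucleus cells are reported for the tubulin, mitochondrial-mass and membrane-permeability phenotypes.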

[1] = 12 h, 1 µM, compound concentration 1 uM
[2] = 12 h, 10 µM, compound concentration 10 uM
[3] = 24 h, 1 µM, compound concentration 1 uM
[4] = 24 h, 10 µM, compound concentration 10 uM
[5] = 48 h, 1 µM, compound concentration 1 uM
[6] = 48 h, 10 µM, compound concentration 10 uM

## CNC(=O)c1c(F)cccc1Nc1nc(Nc2cc3c(cc2OC)CCN3C(=O)CN(C)C)nc2[nH]ccc12
[1]
  Population Apoptotic (%): 57% and 62%
  Population Healthy Nuclei (%): 60% and 80%
  Population Hoechst High Intensity Objects (%): 0%
  Population Membrane Permeable-Phenotype (%): 0% and 7%
  Population Mitochondria Different-Phenotype (%): 0% and 8%
  Population Mitotic Cells (%): 42% and 37%
  Population Normal (%): 100%
  Population Pyknosed Nuclei (%): 13% and 15%
  Population Tubulin-Different-Phenotype (%): 80% and 46%
[2]
  Population Apoptotic (%): 46% and 60%
  Population Healthy Nuclei (%): 33% and 35%
  Population Hoechst High Intensity Objects (%): 0% and 2%
  Population Mitotic Cells (%): 53% and 39%
  Population Normal (%): 100% and 97%
  Population Tubulin-Different-Phenotype (%): 57% and 75%
  Total Cell Count: 815 and 281
[3]
  Population Apoptotic (%): 46% and 59%
  Population Healthy Nuclei (%): 55% and 80%
  Population Hoechst High Intensity Objects (%): 0%
  Population Membrane Permeable-Phenotype (%): 0% and 3%
  Population Mitochondria Different-Phenotype (%): 0% and 7%
  Population Mitotic Cells (%): 53% and 40%
  Population Normal (%): 100%
  Population Pyknosed Nuclei (%): 25% and 15%
  Population Tubulin-Different-Phenotype (%): 87% and 50%
[4]
  Population Apoptotic (%): 72% and 83%
  Population Healthy Nuclei (%): 32% and 23%
  Population Hoechst High Intensity Objects (%): 0% and 1%
  Population Mitotic Cells (%): 27% and 16%
  Population Normal (%): 100% and 98%
  Population Tubulin-Different-Phenotype (%): 62% and 78%
[5]
  Population Apoptotic (%): 72% and 78%
  Population Healthy Nuclei (%): 61% and 82%
  Population Hoechst High Intensity Objects (%): 1% and 0%
  Population Membrane Permeable-Phenotype (%): 2% and 4%
  Population Mitochondria Different-Phenotype (%): 2% and 5%
  Population Mitotic Cells (%): 27% and 22%
  Population Normal (%): 98% and 100%
  Population Pyknosed Nuclei (%): 23% and 14%
  Population Tubulin-Different-Phenotype (%): 91% and 62%
[6]
  Population Apoptotic (%): 95% and 94%
  Population Hoechst High Intensity Objects (%): 0% and 1%
  Population Mitotic Cells (%): 4% and 5%
  Population Normal (%): 100% and 98%
  Population Tubulin-Different-Phenotype (%): 64% and 80%

## CCNc1ccc(-c2nn(-c3ccccc3C)c3c2C(C)Cc2nc(NC(=O)OC)sc2-3)cn1.O=C(O)C(F)(F)F (stereo unspecified)
[1]
  Population Apoptotic (%): 72% and 80%
  Population Fragmented Nuclei (%): 14% and 11%
  Population Healthy Nuclei (%): 71% and 73%
  Population Hoechst High Intensity Objects (%): 0% and 1%
  Population Membrane Permeable-Phenotype (%): 5% and 2%
  Population Mitochondria Different-Phenotype (%): 5% and 4%
  Population Mitotic Cells (%): 27% and 20%
  Population Normal (%): 100% and 98%
  Population Pyknosed Nuclei (%): 14%
  Population Tubulin-Different-Phenotype (%): 55% and 24%
  Total Cell Count: 200 and 68
[2]
  Population Apoptotic (%): 83% and 88%
  Population Fragmented Nuclei (%): 32% and 18%
  Population Healthy Nuclei (%): 25% and 55%
  Population Hoechst High Intensity Objects (%): 0%
  Population Membrane Permeable-Phenotype (%): 28% and 25%
  Population Mitotic Cells (%): 16% and 11%
  Population Normal (%): 100% and 99%
  Population Pyknosed Nuclei (%): 42% and 25%
  Population Tubulin-Different-Phenotype (%): 57% and 88%
[3]
  Population Apoptotic (%): 84% and 75%
  Population Fragmented Nuclei (%): 14% and 6%
  Population Healthy Nuclei (%): 63% and 74%
  Population Hoechst High Intensity Objects (%): 0%
  Population Membrane Permeable-Phenotype (%): 2% and 8%
  Population Mitochondria Different-Phenotype (%): 9% and 2%
  Population Mitotic Cells (%): 15% and 25%
  Population Normal (%): 100%
  Population Pyknosed Nuclei (%): 21% and 19%
  Population Tubulin-Different-Phenotype (%): 58% and 34%
  Total Cell Count: 176 and 63
[4]
  Population Apoptotic (%): 72% and 89%
  Population Healthy Nuclei (%): 18% and 39%
  Population Hoechst High Intensity Objects (%): 0%
  Population Membrane Permeable-Phenotype (%): 14% and 32%
  Population Mitochondria Different-Phenotype (%): 28% and 63%
  Population Mitotic Cells (%): 27% and 10%
  Population Normal (%): 100% and 99%
  Population Pyknosed Nuclei (%): 29% and 45%
  Population Tubulin-Different-Phenotype (%): 42% and 83%
[5]
  Population Apoptotic (%): 72% and 80%
  Population Fragmented Nuclei (%): 9% and 7%
  Population Healthy Nuclei (%): 52% and 57%
  Population Hoechst High Intensity Objects (%): 0% and 1%
  Population Membrane Permeable-Phenotype (%): 6% and 7%
  Population Mitochondria Different-Phenotype (%): 9% and 2%
  Population Mitotic Cells (%): 27% and 20%
  Population Normal (%): 99% and 98%
  Population Pyknosed Nuclei (%): 37% and 35%
  Population Tubulin-Different-Phenotype (%): 69% and 25%
  Total Cell Count: 157 and 71
[6]
  Population Apoptotic (%): 90% and 93%
  Population Healthy Nuclei (%): 10% and 28%
  Population Hoechst High Intensity Objects (%): 0%
  Population Membrane Permeable-Phenotype (%): 66% and 43%
  Population Mitotic Cells (%): 10% and 6%
  Population Normal (%): 100% and 99%
  Population Pyknosed Nuclei (%): 33% and 61%
  Population Tubulin-Different-Phenotype (%): 100% and 84%

## COc1ncc(-c2cc(-c3ncc(CN4C[C@@H](C)O[C@@H](C)C4)o3)c3cn[nH]c3c2)cc1NS(C)(=O)=O
[1]
  Population Apoptotic (%): 66% and 57%
  Population Fragmented Nuclei (%): 3% and 13%
  Population Healthy Nuclei (%): 85% and 69%
  Population Hoechst High Intensity Objects (%): 0%
  Population Membrane Permeable-Phenotype (%): 1% and 0%
  Population Mitochondria Different-Phenotype (%): 0%
  Population Mitotic Cells (%): 33% and 42%
  Population Normal (%): 99% and 100%
  Population Pyknosed Nuclei (%): 11% and 16%
  Population Tubulin-Different-Phenotype (%): 84% and 43%
[2]
  Population Apoptotic (%): 50% and 64%
  Population Healthy Nuclei (%): 68% and 77%
  Population Hoechst High Intensity Objects (%): 0%
  Population Membrane Permeable-Phenotype (%): 12% and 10%
  Population Mitochondria Different-Phenotype (%): 0% and 5%
  Population Mitotic Cells (%): 50% and 35%
  Population Normal (%): 100% and 99%
  Population Pyknosed Nuclei (%): 10% and 18%
  Population Tubulin-Different-Phenotype (%): 48% and 45%
[3]
  Population Apoptotic (%): 65% and 87%
  Population Fragmented Nuclei (%): 1% and 9%
  Population Healthy Nuclei (%): 87% and 75%
  Population Hoechst High Intensity Objects (%): 0%
  Population Membrane Permeable-Phenotype (%): 1% and 0%
  Population Mitochondria Different-Phenotype (%): 0%
  Population Mitotic Cells (%): 34% and 12%
  Population Normal (%): 99% and 100%
  Population Pyknosed Nuclei (%): 10% and 15%
  Population Tubulin-Different-Phenotype (%): 82% and 47%
[4]
  Population Apoptotic (%): 64% and 74%
  Population Healthy Nuclei (%): 49% and 69%
  Population Hoechst High Intensity Objects (%): 0%
  Population Membrane Permeable-Phenotype (%): 0% and 8%
  Population Mitochondria Different-Phenotype (%): 7% and 9%
  Population Mitotic Cells (%): 35% and 25%
  Population Normal (%): 100%
  Population Pyknosed Nuclei (%): 26% and 23%
  Population Tubulin-Different-Phenotype (%): 76% and 49%
[5]
  Population Apoptotic (%): 65% and 69%
  Population Fragmented Nuclei (%): 2% and 7%
  Population Healthy Nuclei (%): 87% and 72%
  Population Hoechst High Intensity Objects (%): 0%
  Population Membrane Permeable-Phenotype (%): 1% and 0%
  Population Mitochondria Different-Phenotype (%): 0%
  Population Mitotic Cells (%): 34% and 30%
  Population Normal (%): 99% and 100%
  Population Pyknosed Nuclei (%): 10% and 19%
  Population Tubulin-Different-Phenotype (%): 81% and 43%
[6]
  Population Apoptotic (%): 76% and 81%
  Population Healthy Nuclei (%): 55% and 62%
  Population Hoechst High Intensity Objects (%): 0%
  Population Membrane Permeable-Phenotype (%): 7% and 8%
  Population Mitochondria Different-Phenotype (%): 10% and 12%
  Population Mitotic Cells (%): 23% and 18%
  Population Normal (%): 100%
  Population Pyknosed Nuclei (%): 25% and 30%
  Population Tubulin-Different-Phenotype (%): 63% and 50%
